{
  "source": "ChEMBL document CHEMBL5126577",
  "about": "“Discovery of honokiol thioethers containing 1,3,4-oxadiazole moieties as potential α-glucosidase and SARS-CoV-2 entry inhibitors” (Bioorg Med Chem, 2022)",
  "key": {"[1]": {"test": "Inhibition of alpha-glucosidase (unknown origin) using PNPG as substrate at 5 to 45 uM preincubated for 15 mins followed by substrate addition and measured after 10 mins by microplate reader analysis", "details": "Homo sapiens; dose 5-45 µM, time 25.0 min", "procedure,_shortened": "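Compounds in DMSO/PBS dilution series were incubated with α-glucosidase (1.0 U/mL in PBS) for 15 min at 37 °C. 1 mM PNPG was added and incubated 10 min, then OD was read at 405 nm. Inhibition % was corrected with PBS-only and enzyme-free blanks. IC50 was calculated, with experiments run in triplicate.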"}, "[2]": {"test": "Cytotoxicity against human HEK-293T cells overexpressing ACE2 assessed as maximal non-toxic dose incubated for 4 hrs", "type": "toxicity, cell-based"}, "[3]": {"target": "Angiotensin-converting enzyme 2 (Homo sapiens, UniProt Q9BYF1)", "sequence (Q9BYF1 whole entry)": "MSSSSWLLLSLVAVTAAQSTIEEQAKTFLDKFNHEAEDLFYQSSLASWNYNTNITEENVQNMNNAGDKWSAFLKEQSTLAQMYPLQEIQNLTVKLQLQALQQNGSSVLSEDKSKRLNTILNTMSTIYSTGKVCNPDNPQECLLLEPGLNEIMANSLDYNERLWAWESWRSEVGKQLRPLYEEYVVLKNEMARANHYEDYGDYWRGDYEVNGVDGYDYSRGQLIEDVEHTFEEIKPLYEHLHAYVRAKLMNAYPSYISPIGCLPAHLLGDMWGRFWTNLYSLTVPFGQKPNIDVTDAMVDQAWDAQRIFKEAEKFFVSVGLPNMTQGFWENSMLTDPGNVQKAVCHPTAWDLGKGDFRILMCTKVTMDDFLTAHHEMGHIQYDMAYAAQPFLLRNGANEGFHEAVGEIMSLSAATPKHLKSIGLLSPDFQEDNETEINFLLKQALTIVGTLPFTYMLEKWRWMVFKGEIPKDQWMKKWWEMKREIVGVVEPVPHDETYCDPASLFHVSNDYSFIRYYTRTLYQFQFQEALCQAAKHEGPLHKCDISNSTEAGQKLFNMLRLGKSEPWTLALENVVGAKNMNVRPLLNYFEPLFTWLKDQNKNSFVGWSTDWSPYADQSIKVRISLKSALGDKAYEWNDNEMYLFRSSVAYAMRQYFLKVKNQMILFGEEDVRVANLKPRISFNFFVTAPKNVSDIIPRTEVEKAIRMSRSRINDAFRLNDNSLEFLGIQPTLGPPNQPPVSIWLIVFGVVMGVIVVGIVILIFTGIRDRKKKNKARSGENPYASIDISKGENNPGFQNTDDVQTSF", "test": "Binding affinity to human ACE2 assessed as equilibrium dissociation constant by biolayer interferometry assay", "procedure,_shortened": "(§1)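 BLI on Ni-NTA biosensors loaded with His-tagged recombinant SARS-CoV-2 spike RBD or human ACE2. Compounds (10 mM DMSO stock) were diluted serially in PBS. Each cycle: PBS equilibration 10 min, baseline 120 s, association 120 s, dissociation in PBS 120 s, all at 30 °C. Curves were double-referenced to blank sensors and PBS, and KD came from a 1:1 binding fit.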"}, "[4]": {"test": "Cytotoxicity against human L02 cells assessed as cell survival rate at 100 uM by MTT assay", "type": "toxicity, cell-based", "details": "read-out: Survival"}, "[5]": {"system": "L02", "test": "Cytotoxicity against human L02 cells assessed as reduction on cell viability at 3.125 to 100 uM by MTT assay", "type": "toxicity, cell-based", "details": "l02, 100 µM, dose 3.125-100 µM"}, "[6]": {"target": "Spike glycoprotein (Severe acute respiratory syndrome coronavirus 2, UniProt P0DTC2)", "test": "Binding affinity to SARS-CoV-2 spike protein receptor-binding domain assessed as equilibrium dissociation constant by biolayer interferometry assay", "procedure,_shortened": "as §1"}},
  "data": [
    {"smiles": "C=CCc1cc(-c2cc(CC=C)c3oc(SCc4nnc(-c5ccc(F)cc5)o4)nc3c2)c2oc(SCc3nnc(-c4ccc(F)cc4)o3)nc2c1", "values": [
      {"measurement": "inhibition", "setting": "[1]", "result": 8.4, "unit": "%"},
      {"measurement": "MNTC at 4 h", "setting": "[2]", "result": "> 100", "unit": "µM"}
    ]},
    {"smiles": "C=CCc1cc(-c2cc(CC=C)c3oc(SCc4nnc(-c5ccccc5Br)o4)nc3c2)c2oc(SCc3nnc(-c4ccccc4Br)o3)nc2c1", "values": [
      {"measurement": "inhibition", "setting": "[1]", "result": 91.5, "unit": "%"},
      {"measurement": "MNTC at 4 h", "setting": "[2]", "result": "> 100", "unit": "µM"}
    ]},
    {"smiles": "C=CCc1cc(CSc2nnc(-c3cccc(F)c3)o2)c(O)c(-c2ccc(O)c(CC=C)c2)c1", "values": [
      {"measurement": "inhibition", "setting": "[1]", "result": 53.5, "unit": "%"}
    ]},
    {"smiles": "C=CCc1cc(-c2cc(CC=C)c3oc(SCc4nnc(-c5cccc(Br)c5)o4)nc3c2)c2oc(SCc3nnc(-c4cccc(Br)c4)o3)nc2c1", "values": [
      {"measurement": "inhibition", "setting": "[1]", "result": 12.4, "unit": "%"},
      {"measurement": "MNTC at 4 h", "setting": "[2]", "result": "> 100", "unit": "µM"}
    ]},
    {"smiles": "C=CCc1cc(-c2cc(CC=C)c3oc(SCc4nnc(-c5ccccc5Cl)o4)nc3c2)c2oc(SCc3nnc(-c4ccccc4Cl)o3)nc2c1", "values": [
      {"measurement": "inhibition", "setting": "[1]", "result": 19.4, "unit": "%"},
      {"measurement": "MNTC at 4 h", "setting": "[2]", "result": "> 100", "unit": "µM"}
    ]},
    {"smiles": "C=CCc1cc(CSc2nnc(-c3cccnc3)o2)c(O)c(-c2ccc(O)c(CC=C)c2)c1", "values": [
      {"measurement": "Kd", "setting": "[3]", "result": 16, "unit": "µM"},
      {"measurement": "inhibition", "setting": "[1]", "result": 33.2, "unit": "%"},
      {"measurement": "MNTC at 4 h", "setting": "[2]", "result": "> 100", "unit": "µM"},
      {"measurement": "viability at 100 µM", "setting": "[4]", "result": 80, "unit": "%"},
      {"measurement": "Activity", "setting": "[5]", "result": "Non-Toxic"},
      {"measurement": "Kd", "setting": "[6]", "result": 7.29, "unit": "µM"}
    ]},
    {"smiles": "C=CCc1cc(-c2cc(CC=C)c3oc(SCc4nnc(-c5cccc(Cl)c5)o4)nc3c2)c2oc(SCc3nnc(-c4cccc(Cl)c4)o3)nc2c1", "values": [
      {"measurement": "inhibition", "setting": "[1]", "result": 10.4, "unit": "%"},
      {"measurement": "MNTC at 4 h", "setting": "[2]", "result": "> 100", "unit": "µM"}
    ]},
    {"smiles": "C=CCc1cc(-c2cc(CC=C)c3oc(SCc4nnc(-c5ccccc5)o4)nc3c2)c2oc(SCc3nnc(-c4ccccc4)o3)nc2c1", "values": [
      {"measurement": "inhibition", "setting": "[1]", "result": 6.3, "unit": "%"},
      {"measurement": "MNTC at 4 h", "setting": "[2]", "result": "> 100", "unit": "µM"}
    ]},
    {"smiles": "C=CCc1cc(-c2cc(CC=C)c3oc(SCc4nnc(-c5cccc(F)c5)o4)nc3c2)c2oc(SCc3nnc(-c4cccc(F)c4)o3)nc2c1", "values": [
      {"measurement": "inhibition", "setting": "[1]", "result": 14.6, "unit": "%"},
      {"measurement": "MNTC at 4 h", "setting": "[2]", "result": "> 100", "unit": "µM"}
    ]},
    {"smiles": "C=CCc1cc(CSc2nnc(-c3ccccc3F)o2)c(O)c(-c2ccc(O)c(CC=C)c2)c1", "values": [
      {"measurement": "MNTC at 4 h", "setting": "[2]", "result": "> 100", "unit": "µM"}
    ]},
    {"smiles": "C=CCc1cc(-c2cc(CC=C)c3oc(SCc4nnc(-c5ccc(Br)cc5)o4)nc3c2)c2oc(SCc3nnc(-c4ccc(Br)cc4)o3)nc2c1", "values": [
      {"measurement": "inhibition", "setting": "[1]", "result": 22.4, "unit": "%"},
      {"measurement": "MNTC at 4 h", "setting": "[2]", "result": "> 100", "unit": "µM"}
    ]},
    {"smiles": "C=CCc1cc(-c2cc(CC=C)c3oc(SCc4nnc(-c5ccc(OC)cc5)o4)nc3c2)c2oc(SCc3nnc(-c4ccc(OC)cc4)o3)nc2c1", "values": [
      {"measurement": "inhibition", "setting": "[1]", "result": 9.9, "unit": "%"},
      {"measurement": "MNTC at 4 h", "setting": "[2]", "result": "> 100", "unit": "µM"}
    ]},
    {"smiles": "C=CCc1cc(CSc2nnc(-c3ccccc3Cl)o2)c(O)c(-c2ccc(O)c(CC=C)c2)c1", "values": [
      {"measurement": "inhibition", "setting": "[1]", "result": 64.5, "unit": "%"},
      {"measurement": "MNTC at 4 h", "setting": "[2]", "result": "> 100", "unit": "µM"}
    ]},
    {"smiles": "C=CCc1cc(-c2cc(CC=C)c3oc(SCc4nnc(-c5cccc(OC)c5)o4)nc3c2)c2oc(SCc3nnc(-c4cccc(OC)c4)o3)nc2c1", "values": [
      {"measurement": "inhibition", "setting": "[1]", "result": 95.5, "unit": "%"},
      {"measurement": "MNTC at 4 h", "setting": "[2]", "result": "> 100", "unit": "µM"}
    ]},
    {"smiles": "C=CCc1cc(CSc2nnc(-c3cccc(OC)c3)o2)c(O)c(-c2ccc(O)c(CC=C)c2)c1", "values": [
      {"measurement": "inhibition", "setting": "[1]", "result": 81.8, "unit": "%"}
    ]},
    {"smiles": "C=CCc1cc(CSc2nnc(-c3ccc(Br)cc3)o2)c(O)c(-c2ccc(O)c(CC=C)c2)c1", "values": [
      {"measurement": "inhibition", "setting": "[1]", "result": 3.7, "unit": "%"}
    ]},
    {"smiles": "C=CCc1cc(-c2cc(CC=C)c3oc(SCc4nnc(-c5ccccc5F)o4)nc3c2)c2oc(SCc3nnc(-c4ccccc4F)o3)nc2c1", "values": [
      {"measurement": "inhibition", "setting": "[1]", "result": 33.9, "unit": "%"},
      {"measurement": "MNTC at 4 h", "setting": "[2]", "result": "> 100", "unit": "µM"}
    ]},
    {"smiles": "C=CCc1cc(CSc2nnc(-c3ccccc3)o2)c(O)c(-c2ccc(O)c(CC=C)c2)c1", "values": [
      {"measurement": "Kd", "setting": "[3]", "result": 14, "unit": "µM"},
      {"measurement": "inhibition", "setting": "[1]", "result": 69.8, "unit": "%"},
      {"measurement": "MNTC at 4 h", "setting": "[2]", "result": "> 100", "unit": "µM"},
      {"measurement": "viability at 100 µM", "setting": "[4]", "result": 80, "unit": "%"},
      {"measurement": "Activity", "setting": "[5]", "result": "Non-Toxic"},
      {"measurement": "Kd", "setting": "[6]", "result": 6.94, "unit": "µM"}
    ]},
    {"smiles": "C=CCc1cc(-c2cc(CC=C)c3oc(SCc4nnc(-c5ccc(Cl)cc5)o4)nc3c2)c2oc(SCc3nnc(-c4ccc(Cl)cc4)o3)nc2c1", "values": [
      {"measurement": "inhibition", "setting": "[1]", "result": 57.9, "unit": "%"},
      {"measurement": "MNTC at 4 h", "setting": "[2]", "result": "> 100", "unit": "µM"}
    ]},
    {"smiles": "C=CCc1cc(-c2cc(CC=C)c3oc(SCc4nnc(-c5cccc(C)c5)o4)nc3c2)c2oc(SCc3nnc(-c4cccc(C)c4)o3)nc2c1", "values": [
      {"measurement": "inhibition", "setting": "[1]", "result": 95.2, "unit": "%"},
      {"measurement": "MNTC at 4 h", "setting": "[2]", "result": "> 100", "unit": "µM"},
      {"measurement": "viability at 100 µM", "setting": "[4]", "result": 80, "unit": "%"},
      {"measurement": "Activity", "setting": "[5]", "result": "Non-Toxic"}
    ]},
    {"smiles": "C=CCc1cc(-c2cc(CC=C)c3oc(SCc4nnc(-c5ccccc5OC)o4)nc3c2)c2oc(SCc3nnc(-c4ccccc4OC)o3)nc2c1", "values": [
      {"measurement": "inhibition", "setting": "[1]", "result": 25.2, "unit": "%"},
      {"measurement": "MNTC at 4 h", "setting": "[2]", "result": "> 100", "unit": "µM"}
    ]},
    {"smiles": "C=CCc1cc(CSc2nnc(-c3ccc(Cl)cc3)o2)c(O)c(-c2ccc(O)c(CC=C)c2)c1", "values": [
      {"measurement": "inhibition", "setting": "[1]", "result": 7.1, "unit": "%"}
    ]},
    {"smiles": "C=CCc1cc(CSc2nnc(-c3ccccc3C)o2)c(O)c(-c2ccc(O)c(CC=C)c2)c1", "values": [
      {"measurement": "inhibition", "setting": "[1]", "result": 64.5, "unit": "%"},
      {"measurement": "MNTC at 4 h", "setting": "[2]", "result": "> 100", "unit": "µM"}
    ]},
    {"smiles": "C=CCc1cc(CSc2nnc(-c3ccc([N+](=O)[O-])cc3)o2)c(O)c(-c2ccc(O)c(CC=C)c2)c1", "values": [
      {"measurement": "inhibition", "setting": "[1]", "result": 79.5, "unit": "%"}
    ]},
    {"smiles": "C=CCc1cc(-c2cc(CC=C)c3oc(SCc4nnc(-c5ccc(C)cc5)o4)nc3c2)c2oc(SCc3nnc(-c4ccc(C)cc4)o3)nc2c1", "values": [
      {"measurement": "inhibition", "setting": "[1]", "result": 13.5, "unit": "%"},
      {"measurement": "MNTC at 4 h", "setting": "[2]", "result": "> 100", "unit": "µM"}
    ]},
    {"smiles": "C=CCc1cc(CSc2nnc(-c3ccc(C)cc3)o2)c(O)c(-c2ccc(O)c(CC=C)c2)c1", "values": [
      {"measurement": "inhibition", "setting": "[1]", "result": 6.7, "unit": "%"}
    ]},
    {"smiles": "C=CCc1cc(CSc2nnc(-c3cccc(C)c3)o2)c(O)c(-c2ccc(O)c(CC=C)c2)c1", "values": [
      {"measurement": "inhibition", "setting": "[1]", "result": 78.2, "unit": "%"}
    ]},
    {"smiles": "C=CCc1cc(-c2cc(CC=C)c3oc(SCc4nnc(-c5ccccc5C)o4)nc3c2)c2oc(SCc3nnc(-c4ccccc4C)o3)nc2c1", "values": [
      {"measurement": "MNTC at 4 h", "setting": "[2]", "result": "> 100", "unit": "µM"}
    ]},
    {"smiles": "C=CCc1ccc(O)c(-c2ccc(O)c(CC=C)c2)c1", "note": "[HONOKIOL]", "values": [
      {"measurement": "inhibition", "setting": "[1]", "result": 17.1, "unit": "%"},
      {"measurement": "MNTC at 4 h", "setting": "[2]", "result": 50, "unit": "µM"},
      {"measurement": "Kd", "setting": "[6]", "result": 25, "unit": "µM"}
    ]}
  ]
}
